Experiments:
[1] = target: T1, Peroxisome proliferator-activated receptor gamma (Homo sapiens, UniProt P37231); experiment: Displacement of radiolabeled darglitazone from human PPAR gamma by SPA assay
T1 sequence (P37231 whole entry): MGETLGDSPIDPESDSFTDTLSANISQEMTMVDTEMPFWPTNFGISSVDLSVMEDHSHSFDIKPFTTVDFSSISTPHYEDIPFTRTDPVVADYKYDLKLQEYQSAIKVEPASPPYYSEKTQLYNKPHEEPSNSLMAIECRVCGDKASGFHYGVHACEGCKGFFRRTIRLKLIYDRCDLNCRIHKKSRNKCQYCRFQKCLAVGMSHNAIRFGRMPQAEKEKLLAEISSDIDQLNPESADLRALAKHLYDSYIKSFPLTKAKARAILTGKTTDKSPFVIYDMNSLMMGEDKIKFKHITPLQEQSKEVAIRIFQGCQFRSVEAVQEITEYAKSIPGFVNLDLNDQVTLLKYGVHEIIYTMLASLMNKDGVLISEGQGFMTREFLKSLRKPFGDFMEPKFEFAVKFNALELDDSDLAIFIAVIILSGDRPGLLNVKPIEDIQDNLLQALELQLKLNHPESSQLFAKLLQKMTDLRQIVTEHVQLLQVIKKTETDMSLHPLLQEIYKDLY

[2] = target: T2, Peroxisome proliferator-activated receptor alpha (Homo sapiens, UniProt Q07869); experiment: Displacement of radiolabeled GW-2331 from human PPAR alpha by SPA assay
T2 sequence (Q07869 whole entry): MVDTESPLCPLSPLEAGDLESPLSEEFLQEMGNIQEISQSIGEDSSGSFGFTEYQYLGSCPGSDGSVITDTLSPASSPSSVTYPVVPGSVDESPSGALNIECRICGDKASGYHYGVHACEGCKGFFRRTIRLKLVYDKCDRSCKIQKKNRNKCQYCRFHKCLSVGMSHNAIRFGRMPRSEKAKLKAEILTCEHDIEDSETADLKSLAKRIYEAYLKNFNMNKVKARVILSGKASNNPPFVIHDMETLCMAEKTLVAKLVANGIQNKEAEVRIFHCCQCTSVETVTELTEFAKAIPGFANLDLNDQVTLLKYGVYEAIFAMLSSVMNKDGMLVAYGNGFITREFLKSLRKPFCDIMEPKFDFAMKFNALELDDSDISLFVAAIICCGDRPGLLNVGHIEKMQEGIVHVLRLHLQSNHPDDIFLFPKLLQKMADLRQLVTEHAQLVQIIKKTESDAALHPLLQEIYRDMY

[3] = target: T1, Peroxisome proliferator-activated receptor gamma; experiment: Agonist activity at human PPAR gamma in HepG2 cells by PPAR-GAL4 transactivation assay; assay type: functional, cell-based
[4] = target: T2, Peroxisome proliferator-activated receptor alpha; experiment: Agonist activity at human PPAR alpha in HepG2 cells by PPAR-GAL4 transactivation assay; assay type: functional, cell-based
[5] = target: T3, Peroxisome proliferator-activated receptor alpha (Homo sapiens) (UniProt Q07869); experiment: Agonist activity at human PPAR alpha in HepG2 cells by PPAR-GAL4 transactivation assay relative to GW-2331; assay type: functional, cell-based
T3 sequence (whole entry): T2 sequence (Q07869 whole entry)
Method in brief: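 Human PPARα–GAL4 chimera in HepG2 cells, transactivation read-out. Compounds titrated. EC50 taken as the concentration giving half of the compound's own maximal response. Percent maximal activation expressed relative to GW2331 as the standard full agonist. Where no plateau was reached, only maximal activity was reported.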

[6] = Clearance in iv dosed Sprague-Dawley rat; assay type: ADME, organism-based; settings: in vivo
Method in brief: (§1)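 Male Sprague–Dawley rats were given the compound both orally and intravenously. Clearance comes from the iv leg. Half-life and AUC come from the oral leg, with AUC reported dose-normalized. Oral bioavailability compares the oral and iv exposures.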

[7] = Half life in orally dosed Sprague-Dawley rat; assay type: ADME, organism-based; settings: in vivo, po; method in brief: as §1
Mus musculus [8] = experiment: Reduction of plasma glucose in db/db mouse at 3 mg/kg, po after 8 day; assay type: functional; set-up: scale not given: the % may be the effect or the level left
Mus musculus [9] = experiment: Reduction of plasma glucose in db/db mouse at 30 mg/kg, po after 8 day; assay type: functional; set-up: scale not given: the % may be the effect or the level left
Mus musculus [10] = experiment: Reduction of plasma triglycerides in db/db mouse at 3 mg/kg, po after 8 day; assay type: functional; set-up: scale not given: the % may be the effect or the level left
Mus musculus [11] = experiment: Reduction of plasma triglycerides in db/db mouse at 30 mg/kg, po after 8 day; assay type: functional; set-up: scale not given: the % may be the effect or the level left
Mus musculus [12] = experiment: Reduction of hematocrit in db/db mouse at 3 mg/kg, po after 8 day; assay type: functional; set-up: scale not given: the % may be the effect or the level left
Mus musculus [13] = experiment: Reduction of hematocrit in db/db mouse at 30 mg/kg, po after 8 day; assay type: functional; set-up: scale not given: the % may be the effect or the level left
Mus musculus [14] = experiment: Increase in body weight in db/db mouse at 3 mg/kg, po after 8 day; assay type: functional
Mus musculus [15] = experiment: Increase in body weight in db/db mouse at 30 mg/kg, po after 8 day; assay type: functional
[16] = Oral bioavailability in Sprague-Dawley rat; assay type: ADME, organism-based; settings: in vivo; method in brief: as §1
[17] = AUC in orally dosed Sprague-Dawley rat; assay type: ADME, organism-based; settings: plasma, po; method in brief: as §1
[18] = target: T3, Peroxisome proliferator-activated receptor alpha (Homo sapiens); settings: 100 uM

SMILES | Ki [2] | EC50 [3] | EC50 [4] | Activity [5] | other results
COC(Cc1ccc(OCCc2nc(-c3ccccc3)oc2C)cn1)C(=O)O (stereo unspecified) | 3.7 µM | 0.28 µM | 3.14 µM | 95% | Ki [1]: 0.348 µM
Cc1oc(-c2ccccc2)nc1CCOc1ccc(C[C@]2(C(=O)O)CCCO2)nc1 | – | – | – | 97% | clearance [6]: 16.7 mL/min/kg; half-life [7]: 1.6 h; Activity (Mus musculus [8]): 74%; Activity (Mus musculus [9]): 94%; Activity (Mus musculus [10]): 105%; Activity (Mus musculus [11]): 119%; Activity (Mus musculus [12]): 4.3%; Activity (Mus musculus [13]): 4.4%; Activity (Mus musculus [14]): 15.5%; Activity (Mus musculus [15]): 20.5%; bioavailability [16]: 58%; AUC [17]: 1200 ng·h/mL
Cc1oc(-c2ccccc2)nc1CCOc1ccc(CC2(C(=O)O)CCCCO2)nc1 (stereo unspecified) | – | > 10 µM | > 10 µM | 5% | –
CN(CCOc1ccc(CC2SC(=O)NC2=O)cc1)c1ccccn1 (stereo unspecified) [ROSIGLITAZONE] | – | – | – | – | Activity (Mus musculus [8]): 51%; Activity (Mus musculus [9]): 74%; Activity (Mus musculus [10]): 83%; Activity (Mus musculus [11]): 106%; Activity (Mus musculus [12]): 1.2%; Activity (Mus musculus [13]): 5.2%; Activity (Mus musculus [14]): 9.5%; Activity (Mus musculus [15]): 17.4%; inhibition [18]: 45%
Cc1oc(-c2ccc(Cl)cc2)nc1CCOc1ccc(CC2(C(=O)O)CCCO2)nc1 (stereo unspecified) | – | 0.13 µM | 0.048 µM | 122% | –
Cc1oc(-c2ccccc2)nc1CCOc1ccc(CC2(C(=O)O)CCCO2)nc1 (stereo unspecified) | – | – | – | 90% | –
CCOC(Cc1ccc(OCCCc2nc(-c3ccccc3)oc2C)cn1)C(=O)O (stereo unspecified) | 0.84 µM | – | 0.886 µM | 76% | –
COc1ccc(-c2nc(CCOc3ccc(CC4(C(=O)O)CCCO4)nc3)c(C)o2)cc1 (stereo unspecified) | 0.84 µM | 0.105 µM | 0.437 µM | 95% | –
COC(C)(Cc1ccc(OCCc2nc(-c3ccccc3)oc2C)cn1)C(=O)O (stereo unspecified) | 4.8 µM | 0.335 µM | 0.882 µM | 114% | Ki [1]: 1.6 µM
Cc1oc(-c2ccccc2)nc1CCOc1ccc(C[C@@]2(C(=O)O)CCCO2)nc1 | – | – | – | 6% | –
Cc1oc(-c2ccccc2)nc1CCOc1cnc(CC2(C(=O)O)CCCO2)cn1 (stereo unspecified) | 3.49 µM | 0.156 µM | 1.89 µM | 77% | Ki [1]: 0.16 µM
COc1cccc(-c2nc(CCOc3ccc(CC4(C(=O)O)CCCO4)nc3)c(C)o2)c1 (stereo unspecified) | – | 0.005 µM | 1.57 µM | 98% | –
Cc1cccc(-c2nc(CCOc3ccc(CC4(C(=O)O)CCCO4)nc3)c(C)o2)c1 (stereo unspecified) | – | 0.012 µM | 0.867 µM | 93% | –
Cc1oc(-c2ccccc2)nc1CCOc1ncc(CC2(C(=O)O)CCCO2)cn1 (stereo unspecified) | – | 2.5 µM | > 10 µM | 58% | –
CCOC(Cc1ccc(OCCc2nc(-c3ccccc3)oc2C)cn1)C(=O)O (stereo unspecified) | 2 µM | 0.129 µM | 1.23 µM | 100% | Ki [1]: 0.073 µM

Reference: ChEMBL document CHEMBL1139747, “Pyridine-2-propanoic acids: Discovery of dual PPARalpha/gamma agonists as antidiabetic agents” (Bioorg Med Chem Lett, 2006)
